These results are taken from ChEMBL document CHEMBL1125242, “Synthesis and anticonvulsant activity of 1-acyl-2-pyrrolidinone derivatives” (J Med Chem, 1991).

For data set [1], the system named is Mus musculus. The experiment in a line: Sleeping time in mice after administration in mice induced by sodium pentobarbital. The format is functional. In a few lines:
(§1)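 Male ddY mice (20–30 g) are dosed i.p. at 50 mg/kg as a suspension in pH 7.4 isotonic phosphate buffer with 1% CMC-Na (0.1 mL/10 g), 30 min before i.p. sodium pentobarbital (45 mg/kg). Loss of righting reflex and sleeping time are recorded per mouse. Mean ± SEM; Student's t test versus control.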

For data set [2], the species on record is Mus musculus. In words: Survival ratio was calculated for determination of dose dependency. The format is functional. In a few lines:
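In male ddY mice (20–30 g), compound was given i.p. at varied doses as a suspension in pH 7.4 isotonic phosphate buffer with 1% CMC-Na, 15 min before s.c. picrotoxin 5 mg/kg. Dosing volume was 0.1 mL/10 g. Over 2 h of observation, the fraction of mice surviving was recorded at each dose to define dose dependency.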

Data set [3] in a line: Degradation rate constant in the buffer solution(pH 7.4) was studied as a measure of the stability of the compound. The format is physicochemical. In a few lines: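 A 0.1 M acetonitrile stock is added to preheated pH 7.4 phosphate buffer (0.1 M total, ionic strength 0.3 with NaCl) to 1 mM at 37 ± 0.2 °C. Aliquots are sampled over time. Pseudo-first-order fit gives the apparent rate constant in h⁻¹.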

The species entered for data set [4] is Mus musculus. In words: Degradation rate constant in biological media of mouse brain homogenates. The format is ADME, organism-based. In a few lines: (§2)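 Tissues come from male ddY mice (20–30 g) and male Wistar rats (200–250 g). Liver and brain are homogenized at 0–5 °C to 40% in pH 7.4 isotonic phosphate buffer and spun at 2500g for 15 min; the supernatant is used. Plasma is also used. A 0.1 M acetonitrile stock gives 1 mM final. Incubation at 37 ± 0.2 °C; apparent rate constant in h⁻¹.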

Data set [5] deals with Mus musculus. The experiment in a line: Onset for sleeping time after administration in mice induced by sodium pentobarbital. The format is functional. In a few lines:
as §1

The species entered for data set [6] is Mus musculus. In words: Compounds were evaluated for the effect on electroconvulsive-shock-induced disruption (ECS) of the memory of passive avoidance response (anti-amnesic activity) in mice and expressed as latency. The format is functional. Put shortly: (§3)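 Male ddY mice (20–25 g) are dosed i.p. at 200 mg/kg as a suspension in pH 7.4 isotonic phosphate buffer with 1% CMC-Na (0.1 mL/10 g), 60 min before training. A two-compartment step-through box is used: lighted compartment, darkened compartment with grid floor, 30 V foot shock. Memory is disrupted by electroconvulsive shock. Mean ± SEM; Student's t test versus the ECS group.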

Data set [7] is filed under the species Mus musculus. In words: Latency to the onset of generalized clonic epileptic seizures by picrotoxin was measured and evaluated as a percent of the control in mice. The format is functional. Set-up: concentration or dose not given beside the values. Put shortly:
(§4)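 Male ddY mice (20–30 g) were given compound i.p. at 200 mg/kg as a suspension in pH 7.4 isotonic phosphate buffer with 1% CMC-Na, 15 min before s.c. picrotoxin 5 mg/kg. Dosing volume was 0.1 mL/10 g, and controls received vehicle. Latency to generalized clonic seizure and survival time were each expressed as % of control.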

The species entered for data set [8] is Mus musculus. The experiment in a line: Latency to the protection against lethality by picrotoxin was measured and evaluated as a percent of the control in mice. The format is functional. Set-up: concentration or dose not given beside the values. Put shortly:
as §4

For data set [9], the species on record is Rattus norvegicus. In words: Degradation rate constant in biological media of rat liver homogenates. The format is ADME, organism-based. In a few lines:
as §2

A short description of data set [10]: Apparent partition coefficient between 1-octanol and pH 5.0 phosphate buffer (0.1 M) at 37 degrees Centigrade. The format is physicochemical. The settings on record: 1-octanol/phosphate buffer, read-out: LogD5.0. Put shortly:
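Final drug concentration 2 mM. The value is reported as the log of the apparent partition coefficient.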

The species named for data set [11] is Mus musculus. The experiment in a line: Compounds were evaluated for the effect on electroconvulsive-shock-induced disruption (ECS) of the memory of passive avoidance response (antiamnesic activity) in mice and expressed as learning time. The format is functional. In a few lines:
as §3

For data set [12], the species on record is Rattus norvegicus. In words: Degradation rate constant in biological media of rat plasma homogenates. The format is ADME, organism-based. Put shortly:
as §2

Data set [13] is filed under the species Rattus norvegicus. In words: Degradation rate constant in biological media of rat brain homogenates. The format is ADME, organism-based. In a few lines: as §2
The species named for data set [14] is Mus musculus. The experiment in a line: Degradation rate constant in biological media of mouse liver homogenates. The format is ADME, organism-based. Put shortly:
as §2

Data set [15] is filed under the species Mus musculus. In words: Compounds were evaluated for the effect on electroconvulsive-shock-induced disruption (ECS) of the memory of passive avoidance response (antiamnesic activity) in mice and expressed as latency. The format is functional. Put shortly:
as §3

Data set [16] in a line: Solubility in pH 5.0 phosphate buffer (0.1 M) at 37 degrees Centigrade; Miscible. The format is physicochemical.

As for `CCCCCCC(=O)N1CCCC1=O`, the Sleeping time in data set [1] worked out at 61.8 min. Also, in [2], the Survival ratio is given as 0. In addition, the Degradation rate constant was found to be 0.012 h⁻¹ in data set [3]; 0.086 h⁻¹ in [4]; 14.6 h⁻¹ in [9]; 0.056 h⁻¹ in data set [12]; 0.075 h⁻¹ in data set [13]; 11.9 h⁻¹ in data set [14]. In [5], this compound registered an Onset for sleep of 7.9 min. This compound also returned a Latency in [6] of 240.6 s. The “Latency to clonic seizure onset (% of control)” value (from here on “Latency … (% of control)”) in data set [7] came out at 124%. Also, in data set [8], the Survival time is on record as 116%. Further, the logD in [10] came out at 3.04. In data set [11], this compound yielded a Learning time of 20.4 s.
Take `CCCCCCCCCCCC(=O)NCCCC(=O)O`: in data set [2], the Survival ratio is 60. Besides, the “Latency … (% of control)” value in data set [7] is on record as 493%. In data set [8], this compound gave a Survival time of 388%.
The matching figures for `O=C(O)CCC(=O)N1CCCC1=O`: 0, 113% and 93%.
The compound `CCCC(=O)N1CCCC1=O` returned a Sleeping time in data set [1] of 92 min. In [2], the Survival ratio was 0. The Degradation rate constant stood at 0.006 h⁻¹ in [3]; 0.016 h⁻¹ in data set [4]; 3.11 h⁻¹ in data set [9]; 0.054 h⁻¹ in data set [12]; 0.016 h⁻¹ in [13]; 1.35 h⁻¹ in data set [14]. For the same compound, the Onset for sleep in data set [5] is given as 7.2 min. Also, the “Latency … (% of control)” value in data set [7] was found to be 92%. In [8], this compound showed a Survival time of 142%. Also, the logD in [10] came out at 1.18.
In [1], `CCCC(CCC)C(=O)O` [VALPROIC ACID] gave a Sleeping time of 36.4 min. In [2], the Survival ratio was 63. Moreover, the “Onset for sleep, min” value in [5] stood at 10. For the same compound, the “Latency … (% of control)” value in data set [7] was 171%. In [8], this compound registered a Survival time of 472%.
Take `O=C1CCCN1C(=O)c1ccccc1`: the Survival ratio in data set [2] is listed as 0. The “Latency … (% of control)” value in data set [7] is recorded as 114%. In addition, the Survival time in [8] is on record as 93%.
Take `CCCCC(=O)N1CCCC1=O`: in [2], the Survival ratio is reported as 0. For the same compound, in data set [7], the “Latency … (% of control)” value came to 78%. This compound showed a Survival time in data set [8] of 107%.
Compound `NCCCC(=O)O` [GAMMA-AMINOBUTYRIC ACID] registered a Sleeping time in [1] of 25.7 min. Also, the Onset for sleep in data set [5] is 10.1 min. In data set [7], the “Latency … (% of control)” value is listed as 115%. Also, the Survival time in [8] worked out at 112%. Moreover, the logD in data set [10] was -3.33.
In data set [1], `CCCCCCCCCCCC(=O)N1CCCC1=O` showed a Sleeping time of 47.4 min. For the same compound, the Survival ratio in data set [2] is given as 80. Also, the Degradation rate constant came to 0.007 h⁻¹ in data set [3]; 0.155 h⁻¹ in data set [4]; 1.23 h⁻¹ in data set [9]; 0.016 h⁻¹ in data set [12]; 0.233 h⁻¹ in data set [13]; 0.789 h⁻¹ in data set [14]. Moreover, in [5], the Onset for sleep is given as 9.6 min. For the same compound, in data set [7], the “Latency … (% of control)” value was found to be 129%. In data set [8], this compound yielded a Survival time of 494%. The logD in data set [10] turned out to be 5.05. This compound showed a Learning time in [11] of 19.4 s. The Latency in data set [15] is listed as 278.8 s.
In data set [1], `O=C1CCCN1` [2-PYRROLIDONE] yielded a Sleeping time of 24.8 min. For the same compound, the Survival ratio in [2] is 0. The Degradation rate constant is below 0.0001 h⁻¹ in data set [3]; 0.002 h⁻¹ in data set [4]; 0.03 h⁻¹ in data set [9]; 0.018 h⁻¹ in [12]; 0.016 h⁻¹ in [13]; 0.034 h⁻¹ in [14]. The same compound had an Onset for sleep in data set [5] of 10.2 min. Besides, the “Latency … (% of control)” value in [7] is on record as 107%. Also, the Survival time in [8] is recorded as 102%. Moreover, the Saq entry in data set [16] is given as “Miscible”.
`CC(C)(C)C(=O)N1CCCC1=O`: in [2], the Survival ratio is recorded as 0. Also, the “Latency … (% of control)” value in data set [7] was 101%. In [8], the Survival time amounted to 120%.
Compound `CC(=O)N1CCCC1=O` came in with a Sleeping time in [1] of 38.2 min. In addition, the Survival ratio in data set [2] is 0. Besides, the Degradation rate constant was determined as 0.015 h⁻¹ in [3]; 0.01 h⁻¹ in [4]; 0.097 h⁻¹ in data set [9]; 0.028 h⁻¹ in data set [12]; 0.014 h⁻¹ in data set [13]; 0.221 h⁻¹ in data set [14]. Moreover, in data set [5], the Onset for sleep came out at 6.9 min. Moreover, the “Latency … (% of control)” value in [7] came out at 97%. Moreover, in data set [8], the Survival time was 144%. For the same compound, the Saq entry in data set [16] is “Miscible”. Besides, in data set [10], the logD was -0.05. The same compound yielded a Learning time in data set [11] of 15.3 s. Also, in [15], the Latency was determined as 101.7 s.
As for `CCCCCCCCCC(=O)N1CCCC1=O`, the Survival ratio in data set [2] is 50. Also, the Degradation rate constant in data set [3] was 0.008 h⁻¹; in [4], 0.326 h⁻¹; in data set [9], 2.87 h⁻¹; in data set [12] it was 0.025 h⁻¹; in [13] it was 0.381 h⁻¹; in data set [14], 2.53 h⁻¹. In addition, the “Latency … (% of control)” value in data set [7] was 302%. Also, the Survival time in [8] came out at 364%. The logD in data set [10] came to 4.33.
Turning to `CCC1(C)CC(=O)NC1=O` (stereo unspecified) [ETHOSUXIMIDE], the Survival ratio in [2] is 100. Moreover, the “Latency … (% of control)” value in data set [7] was found to be 792%. This compound displayed a Survival time in data set [8] of 577%.
`CCC(=O)N1CCCC1=O`: in data set [2], the Survival ratio is 0. Besides, the “Latency … (% of control)” value in [7] was 104%. Further, the Survival time in data set [8] is 112%.
For `O=C1CCCN1C(=O)Cc1ccccc1`, in that order: 33, 106% and 281%.
